Assay results as given in ChEMBL document CHEMBL1124219, “Inhibition of porcine pepsin by two substrate analogues containing statine. The effect of histidine at the P2 subsite on the inhibition of aspartic proteinases” (J Med Chem, 1988).
pIC50, pKi: −log10 of the molar value. *1 amine or outer side, *2 acyl side, *3 side chain or, on linkers, in order; H or OH if unused. Where a SMILES comes first, the peptide text is derived from it. [ ]: non-standard residue; d: D form. The star is where a group is joined. ξ: configuration not given here. Sta(3ξ) = CC(C)C[C@H](N[*:1])C(O)CC(=O)[*:2]; X1 = CC(C)CC(N[*:1])C(O)CC(C(=O)[*:2])C(C)C; Sta = CC(C)C[C@H](N)[C@@H](O)CC(=O)O; NMeH = CN[C@@H](Cc1c[nH]cn1)C(=O)O; NHCH2(2-pyridyl) = c1ccc(CN*)nc1; Isobutyryl = CC(C)C(=O)*; Boc = CC(C)(C)OC(=O)*

How the values were obtained:
Pepsin A [1] = target: T1, Pepsin A (Sus scrofa, UniProt P00791); test: Inhibition of porcine pepsin at pH 4.0
Outline: (§1)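 Hydrolysis was followed as the absorbance drop at 290 nm over the first 5–10% of reaction. Percent activity was plotted against inhibitor concentration to give IC50, and Ki = (IC50 − 0.5Et)/(1 + S/Km).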

Renin [2] = target: T2, Renin (Homo sapiens, UniProt P00797); test: Inhibition of human renin at pH 7.4
T2 sequence (P00797 whole entry): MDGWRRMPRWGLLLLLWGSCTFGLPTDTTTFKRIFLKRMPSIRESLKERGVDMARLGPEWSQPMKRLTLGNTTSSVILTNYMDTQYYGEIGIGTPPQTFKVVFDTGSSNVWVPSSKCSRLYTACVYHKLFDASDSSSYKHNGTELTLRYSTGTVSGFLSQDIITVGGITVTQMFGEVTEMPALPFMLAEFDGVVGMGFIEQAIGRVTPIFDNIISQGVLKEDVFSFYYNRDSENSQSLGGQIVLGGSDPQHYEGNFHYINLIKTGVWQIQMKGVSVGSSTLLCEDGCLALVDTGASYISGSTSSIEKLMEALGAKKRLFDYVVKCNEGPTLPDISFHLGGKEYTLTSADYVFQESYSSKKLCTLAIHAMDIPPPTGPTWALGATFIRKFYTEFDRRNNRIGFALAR

Cathepsin D [3] = target: T3, Cathepsin D (Bos taurus, UniProt P80209); test: Inhibition of bovine cathepsin D at pH 3.1
T3 sequence (P80209 whole entry): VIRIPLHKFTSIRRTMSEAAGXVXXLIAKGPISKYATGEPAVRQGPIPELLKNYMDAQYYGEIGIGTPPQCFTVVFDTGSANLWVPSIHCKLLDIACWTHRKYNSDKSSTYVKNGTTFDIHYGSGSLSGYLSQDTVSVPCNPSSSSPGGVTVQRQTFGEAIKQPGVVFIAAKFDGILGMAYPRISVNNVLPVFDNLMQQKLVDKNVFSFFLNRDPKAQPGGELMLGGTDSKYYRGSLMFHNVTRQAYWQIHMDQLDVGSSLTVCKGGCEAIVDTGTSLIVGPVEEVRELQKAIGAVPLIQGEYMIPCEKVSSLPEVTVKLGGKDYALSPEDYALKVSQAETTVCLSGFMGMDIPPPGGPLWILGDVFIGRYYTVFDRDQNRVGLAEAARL

Pepsin A [4] = target: T4, Pepsin A (Homo sapiens, UniProt P0DJD9); test: Inhibition of human pepsin at pH 2.0
Pepsin A [5] = target: T4, Pepsin A; test: Inhibition of human pepsin at pH 3.1
Cathepsin D [6] = target: T3, Cathepsin D; test: Inhibition of bovine cathepsin D at pH 3.2
Pepsin A [7] = target: T1, Pepsin A; test: Inhibition of porcine pepsin at pH 4; outline: as §1
Cathepsin D [8] = target: T3, Cathepsin D; test: Inhibition of bovine cathepsin D at pH 3.3(no inhibition)
Renin [9] = target: T2, Renin; test: Inhibition of human renin at pH 7.0
Pepsin A [10] = target: T1, Pepsin A; test: Inhibition of porcine pepsin at pH 2.0
Renin [11] = target: T2, Renin; test: Inhibition of human renin at pH 6.0
Pepsin A [12] = target: T1, Pepsin A; test: Inhibition of porcine pepsin at pH 4.0 (time-dependent inhibition, T1/2>30 s)
Pepsin A [13] = target: T1, Pepsin A; test: Inhibition of porcine pepsin at pH 1.9

T1 sequence (P00791 whole entry): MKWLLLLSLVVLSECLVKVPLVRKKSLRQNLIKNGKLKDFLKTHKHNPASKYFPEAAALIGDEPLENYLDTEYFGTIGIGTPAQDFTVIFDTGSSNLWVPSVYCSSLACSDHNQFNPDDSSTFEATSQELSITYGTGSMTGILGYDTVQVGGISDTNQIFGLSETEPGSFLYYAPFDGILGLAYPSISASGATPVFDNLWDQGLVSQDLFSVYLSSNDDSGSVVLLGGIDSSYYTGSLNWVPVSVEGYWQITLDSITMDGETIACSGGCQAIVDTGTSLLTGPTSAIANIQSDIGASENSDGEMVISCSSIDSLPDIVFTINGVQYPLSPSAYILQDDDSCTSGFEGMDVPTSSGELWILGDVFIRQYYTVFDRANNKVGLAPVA
T4 sequence (P0DJD9 whole entry): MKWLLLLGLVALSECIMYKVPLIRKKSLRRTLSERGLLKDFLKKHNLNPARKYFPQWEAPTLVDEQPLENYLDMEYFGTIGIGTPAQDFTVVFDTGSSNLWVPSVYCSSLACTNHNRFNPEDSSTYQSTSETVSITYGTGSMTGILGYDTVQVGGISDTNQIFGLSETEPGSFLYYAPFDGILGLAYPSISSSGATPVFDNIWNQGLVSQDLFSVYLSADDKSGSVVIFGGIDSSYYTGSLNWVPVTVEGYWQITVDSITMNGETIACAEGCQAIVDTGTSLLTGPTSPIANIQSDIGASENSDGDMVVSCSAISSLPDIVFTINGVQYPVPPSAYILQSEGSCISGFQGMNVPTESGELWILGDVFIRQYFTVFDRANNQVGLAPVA

SMILES	pKi (Pepsin A [1])	pKi (Renin [2])	pIC50 (Pepsin A [10])	further results
COC(=O)[C@H](Cc1ccccc1)NC(=O)[C@H](CC(C)C)NC(=O)CC(O)[C@H](CC(C)C)NC(=O)CCCNC(=O)[C@H](Cc1ccccc1)NC(=O)[C@@H]1CCCN1C(=O)CCCN (stereo not given in full)	> 9.00	8.05		
CC[C@H](C)[C@H](NC(=O)C(F)(F)C(=O)[C@H](CC(C)C)NC(=O)[C@H](Cc1c[nH]cn1)NC(=O)[C@H](Cc1ccccc1)NC(=O)OC(C)(C)C)C(=O)NCc1ccccn1				pIC50 (Cathepsin D [3]): 4.40; pIC50 (Pepsin A [4]): 4.38; pIC50 (Pepsin A [5]): 4.22; pIC50 (Cathepsin D [6]): 5.77
CC(C)C[C@H](NC(=O)CC(O)[C@H](CC(C)C)NC(=O)[C@H](Cc1c[nH]cn1)NC(=O)[C@H](Cc1ccccc1)NC(=O)[C@@H]1CCCN1C(=O)[C@H](Cc1c[nH]cn1)NC(=O)C(C)C)C(=O)N[C@@H](Cc1ccccc1)C(N)=O (stereo not given in full) (Isobutyryl-HPFH[Sta(3ξ)]LF-NH2)	7.64	7.80		
CC(C)C[C@H](NC(=O)CC(O)[C@H](CC(C)C)NC(=O)[C@H](C)NC(=O)[C@H](Cc1ccccc1)NC(=O)[C@@H]1CCCN1C(=O)[C@H](Cc1c[nH]cn1)NC(=O)C(C)C)C(=O)N[C@@H](Cc1ccccc1)C(N)=O (stereo not given in full) (Isobutyryl-HPFA[Sta(3ξ)]LF-NH2)	8.40	7.00		
COC(=O)[C@H](Cc1ccccc1)NC(=O)[C@H](C)NC(=O)C[C@H](O)[C@H](CC(C)C)NC(=O)[C@H](Cc1c[nH]cn1)NC(=O)CNC(=O)[C@@H](N)Cc1ccccc1 (H-FGH[Sta]AF-OMe)				pKi (Pepsin A [7]): 6.82
CC[C@H](C)[C@H](NC(=O)[C@@H](NC[C@H](CC(C)C)NC(=O)[C@H](Cc1c[nH]cn1)NC(=O)[C@H](Cc1ccccc1)NC(=O)[C@@H]1CCCN1C(=O)[C@H](Cc1c[nH]cn1)NC(=O)[C@@H]1CCCN1)C(C)C)C(=O)N[C@@H](Cc1c[nH]cn1)C(=O)N[C@@H](CCCCN)C(=O)O				pIC50 (Cathepsin D [8]): < 3.15; pIC50 (Renin [9]): 8.00
CC[C@H](C)[C@H](NC(=O)C(CC(O)C(CC(C)C)NC(=O)[C@H](Cc1c[nH]cn1)N(C)C(=O)[C@H](Cc1ccccc1)NC(=O)[C@@H]1CCCN1C(=O)OC(C)(C)C)C(C)C)C(=O)NCc1ccccn1 (stereo not given in full) (Boc-PF[NMeH][X1]I-{NHCH2(2-pyridyl)})			5.17	pIC50 (Renin [11]): 9.59; pIC50 (Cathepsin D [6]): 5.20
CC(C)C[C@H](NC(=O)CC(O)[C@H](CC(C)C)NC(=O)[C@H](Cc1c[nH]cn1)NC(=O)[C@H](Cc1ccccc1)NC(=O)[C@@H]1CCCN1C(=O)[C@@H](N)Cc1c[nH]cn1)C(=O)N[C@@H](Cc1ccccc1)C(N)=O (stereo not given in full) (H-HPFH[Sta(3ξ)]LF-NH2)	7.47	8.10		
CC[C@H](C)[C@H](NC(=O)C(F)(F)C(=O)C(CC(C)C)NC(=O)[C@H](Cc1c[nH]cn1)NC(=O)[C@H](Cc1ccccc1)NC(=O)OC(C)(C)C)C(=O)NCc1ccccn1 (stereo not given in full)				pIC50 (Renin [9]): 8.00; pIC50 (Renin [11]): 8.85
COC(=O)[C@H](Cc1ccccc1)NC(=O)[C@H](C)NC(=O)C[C@H](O)[C@H](CC(C)C)NC(=O)[C@@H](NC(=O)CNC(=O)[C@@H](N)Cc1ccccc1)C(C)C (H-FGV[Sta]AF-OMe)				pKi (Pepsin A [12]): > 9.00
CC(C)CC(NC(=O)CCc1ccccc1)SCC(O)C(CC1CCCCC1)NC(=O)[C@H](Cc1cnc[nH]1)NC(=O)[C@H](Cc1ccccc1)NC(=O)OC(C)(C)C (stereo not given in full)				pIC50 (Cathepsin D [3]): < 4.00; pIC50 (Pepsin A [13]): < 4.00; pIC50 (Renin [11]): 8.15

Further lines, with some results ahead:

pKi (Pepsin A [1])	pKi (Renin [2])	pIC50 (Pepsin A [10])	SMILES	further results
7.17	5.96		COC(=O)[C@H](Cc1ccccc1)NC(=O)[C@H](CC(C)C)NC(=O)CC(O)[C@H](CC(C)C)NC(=O)[C@H](Cc1c[nH]cn1)NC(=O)COC(=O)C(C)(C)C (stereo not given in full)	
7.92	5.77		COC(=O)[C@H](Cc1ccccc1)NC(=O)[C@H](CC(C)C)NC(=O)CC(O)[C@H](CC(C)C)NC(=O)[C@H](CC(C)C)NC(=O)COC(=O)C(C)(C)C (stereo not given in full)	
		7.22	COC(=O)CC(O)[C@H](CC(C)C)NC(=O)[C@H](C)NC(=O)CC(O)[C@H](CC(C)C)NC(=O)[C@@H](NC(=O)[C@H](Cc1ccccc1)NC(=O)OCc1ccccc1)C(C)C (stereo not given in full)	
		7.85	COC(=O)CC(O)[C@H](CC(C)C)NC(=O)[C@H](C)NC(=O)CC(O)[C@H](CC(C)C)NC(=O)[C@H](Cc1ccccc1)NC(=O)[C@H](Cc1ccccc1)NC(=O)OC(C)(C)C (stereo not given in full)	pIC50 (Renin [11]): 8.46
		5.89	COC(=O)CC(O)[C@H](CC(C)C)NC(=O)[C@H](C)NC(=O)CC(O)[C@H](CC(C)C)NC(=O)[C@H](Cc1cnc[nH]1)NC(=O)[C@H](Cc1ccccc1)NC(=O)OC(C)(C)C (stereo in doubt; 17)	
		6.07	COC(=O)CC(O)[C@H](CC(C)C)NC(=O)[C@H](C)NC(=O)CC(O)[C@H](CC(C)C)NC(=O)[C@H](Cc1c[nH]cn1)NC(=O)[C@H](Cc1c[nH]c2ccccc12)NC(=O)OC(C)(C)C (stereo not given in full)	pIC50 (Renin [11]): 8.26
		5.89	COC(=O)CC(O)[C@H](CC(C)C)NC(=O)[C@H](C)NC(=O)CC(O)[C@H](CC(C)C)NC(=O)[C@H](Cc1cnc[nH]1)NC(=O)[C@H](Cc1ccccc1)NC(=O)OC(C)(C)C (stereo in doubt; 15)	
